Among the data in ChEMBL document CHEMBL5096187, “Efficient Synthesis and Bioevaluation of Novel Dual Tubulin/Histone Deacetylase 3 Inhibitors as Potential Anticancer Agents” (J Med Chem, 2021) are IC50 and inhibition values, retold here.

In one assay the test system is Jurkat. Description: Antiproliferative activity against human Jurkat cells assessed as inhibition of cell viability measured for 48 hrs by microplate reader based CCK-8 assay. It counts as functional.
The next assay relates to B16-F10. Put plainly: Antiproliferative activity against mouse B16-F10 cells assessed as inhibition of cell viability measured for 48 hrs by microplate reader based MTT assay. The assay is classed as functional. The note with it: B16-F10, 48 h. In short, it runs like this:
(§1)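 Cells grown in RPMI-1640 with 10% FBS and seeded at 5000 cells/well. After overnight attachment, compound was added in medium with 0.1% DMSO for 48 h at 37 °C. Read-out was MTT for HCT-116, B16-F10 and A549, and CCK-8 for Jurkat (0.5 mg/mL, 4 h), with absorbance at 570 nm. IC50 from nonlinear regression; at least three independent experiments.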
A general note: Tetrazolium dyes change colour on reduction, which living cells bring about.

Assay [1] deals with T1, Protein deacetylase HDAC6 (Homo sapiens, UniProt Q9UBN7).
T1 sequence (Q9UBN7 whole entry): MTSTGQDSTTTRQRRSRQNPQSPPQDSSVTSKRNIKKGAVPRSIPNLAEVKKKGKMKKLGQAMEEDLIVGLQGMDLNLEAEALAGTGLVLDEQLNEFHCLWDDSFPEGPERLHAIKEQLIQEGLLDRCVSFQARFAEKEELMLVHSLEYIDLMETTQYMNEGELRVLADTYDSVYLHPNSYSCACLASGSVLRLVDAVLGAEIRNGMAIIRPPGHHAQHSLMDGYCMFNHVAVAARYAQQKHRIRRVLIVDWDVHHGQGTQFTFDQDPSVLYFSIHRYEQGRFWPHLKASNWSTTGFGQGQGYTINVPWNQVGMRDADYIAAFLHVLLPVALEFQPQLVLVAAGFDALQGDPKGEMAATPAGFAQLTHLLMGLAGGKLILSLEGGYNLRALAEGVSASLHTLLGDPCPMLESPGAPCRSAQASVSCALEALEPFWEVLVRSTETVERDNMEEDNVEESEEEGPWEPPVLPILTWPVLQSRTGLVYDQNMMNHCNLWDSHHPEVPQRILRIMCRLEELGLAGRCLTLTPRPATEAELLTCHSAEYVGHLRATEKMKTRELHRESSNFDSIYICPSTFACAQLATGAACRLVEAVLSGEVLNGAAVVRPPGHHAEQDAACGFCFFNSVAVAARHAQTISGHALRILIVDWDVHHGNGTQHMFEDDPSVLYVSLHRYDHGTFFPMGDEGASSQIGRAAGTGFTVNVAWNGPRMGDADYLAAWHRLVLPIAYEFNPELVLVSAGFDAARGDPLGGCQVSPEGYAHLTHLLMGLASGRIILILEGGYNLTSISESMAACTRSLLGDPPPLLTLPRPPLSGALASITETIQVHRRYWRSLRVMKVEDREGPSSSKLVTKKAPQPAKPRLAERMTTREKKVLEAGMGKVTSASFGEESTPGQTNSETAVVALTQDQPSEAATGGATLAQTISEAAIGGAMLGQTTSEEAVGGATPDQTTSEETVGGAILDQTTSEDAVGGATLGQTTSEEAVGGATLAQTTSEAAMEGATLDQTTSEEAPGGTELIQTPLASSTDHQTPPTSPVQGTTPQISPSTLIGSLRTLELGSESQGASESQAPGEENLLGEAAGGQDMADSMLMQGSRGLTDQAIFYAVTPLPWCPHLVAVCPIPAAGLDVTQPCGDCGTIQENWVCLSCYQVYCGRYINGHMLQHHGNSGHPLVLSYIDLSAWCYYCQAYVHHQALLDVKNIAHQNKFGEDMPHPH
Put plainly: Inhibition of full length N-terminal GST-tagged human recombinant HDAC6 (1 to 1215 residues) expressed in Baculovirus infected Sf9 cells using Ac-Leu-Gly-Lys (Ac)-AMC as substrate pretreated for 5 mins followed by substrate addition and measured after 30 mins. The procedure, abridged: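 HDAC6 at 15 ng/well in Tris buffer pH 8.0 with MgCl2, BSA, NaCl and KCl. Ten 3-fold dilutions preincubated 5 min at room temperature, then 10 μM Ac-Leu-Gly-Lys(Ac)-AMC for 30 min at 37 °C. IC50 by normalized dose–response nonlinear fit; performed at least three times.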

Another assay deals with A549. Put plainly: Antiproliferative activity against human A549 cells assessed as inhibition of cell viability measured for 48 hrs by microplate reader based CCK-8 assay. The assay is classed as functional. The note with it: A549, 48 h.
Another assay has as its target Tubulin (Sus scrofa) (UniProt P02554+P02550). Put plainly: Inhibition of pig brain tubulin polymerization at 10 uM measured after 20 mins by spectrometric method relative to control. In short, it runs like this:
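Pig brain tubulin was purified by three assembly/disassembly cycles and then phosphocellulose chromatography. Compound at 10 μM in PEM buffer with 1 mM GTP and 5% glycerol at 37 °C. Polymerization followed at 340 nm; inhibition taken at 20 min versus vehicle control.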

Another assay concerns the target T2, Histone deacetylase 8 (Homo sapiens, UniProt Q9BY41).
T2 sequence (Q9BY41 whole entry): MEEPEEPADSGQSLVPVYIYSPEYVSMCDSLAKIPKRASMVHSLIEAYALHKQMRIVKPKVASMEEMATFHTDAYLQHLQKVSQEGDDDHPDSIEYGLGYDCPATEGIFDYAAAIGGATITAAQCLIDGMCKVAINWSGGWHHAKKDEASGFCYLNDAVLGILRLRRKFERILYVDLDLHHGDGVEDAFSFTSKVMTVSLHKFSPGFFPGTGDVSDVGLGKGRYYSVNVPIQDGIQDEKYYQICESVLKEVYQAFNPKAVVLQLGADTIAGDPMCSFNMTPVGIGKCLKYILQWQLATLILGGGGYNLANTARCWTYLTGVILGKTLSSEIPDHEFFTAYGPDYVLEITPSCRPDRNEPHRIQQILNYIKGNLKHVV
Put plainly: Inhibition of full length C-terminal his-tagged human recombinant HDAC8 ([…]) expressed in baculovirus in Sf9 insect cells using Ac-Leu-Gly-Lys (Tfa)-AMC as substrate pretreated for 5 mins followed by substrate addition and measured after 30 mins.

A further assay concerns the target Histone deacetylase 3 (Homo sapiens, UniProt O15379). Put plainly: Inhibition of recombinant HDAC3 (unknown origin) using Ac-Leu-Gly-Lys (Ac)-AMC as substrate pretreated for 5 mins followed by substrate addition and measured after 30 mins.
The next assay deals with Histone deacetylase 1 (Homo sapiens, UniProt Q13547). Description: Inhibition of full length recombinant human HDAC1 (1 to 482 residues) expressed in Baculovirus system using Ac-Leu-Gly-Lys (Ac)-AMC as substrate pretreated for 5 mins followed by substrate addition and measured after 30 mins.
Sequence of Histone deacetylase 1 (Q13547 whole entry, the tested form may be a part): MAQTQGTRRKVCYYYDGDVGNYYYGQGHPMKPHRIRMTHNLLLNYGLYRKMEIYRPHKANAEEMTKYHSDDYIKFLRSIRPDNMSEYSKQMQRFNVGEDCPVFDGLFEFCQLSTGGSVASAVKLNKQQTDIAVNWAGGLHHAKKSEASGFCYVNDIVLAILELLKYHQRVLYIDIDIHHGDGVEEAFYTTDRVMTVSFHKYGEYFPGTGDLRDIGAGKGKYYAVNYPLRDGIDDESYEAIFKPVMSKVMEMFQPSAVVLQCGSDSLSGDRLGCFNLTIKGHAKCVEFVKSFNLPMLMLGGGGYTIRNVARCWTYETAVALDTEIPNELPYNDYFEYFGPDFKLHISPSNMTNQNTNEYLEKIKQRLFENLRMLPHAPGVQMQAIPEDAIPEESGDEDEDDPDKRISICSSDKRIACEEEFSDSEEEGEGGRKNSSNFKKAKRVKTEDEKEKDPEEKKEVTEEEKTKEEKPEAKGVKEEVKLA
The next assay has as its system HCT-116. Description: Antiproliferative activity against human HCT-116 cells assessed as inhibition of cell viability measured for 48 hrs by microplate reader based MTT assay. The note with it: HCT-116, 48 h. The assay is classed as functional. In short, it runs like this:
as §1

Assay [2] has as its target T3, Protein deacetylase HDAC6 (Homo sapiens) (UniProt Q9UBN7).
T3 sequence (whole entry): T1 sequence (Q9UBN7 whole entry)
Put plainly: Inhibition of recombinant HDAC6 (unknown origin) at 1 uM relative to control. In short, it runs like this: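 Single-point test at 1 μM against recombinant HDAC6 (15 ng/well) in 25 mM Tris pH 8.0, 1 mM MgCl₂, 0.1 mg/mL BSA, 137 mM NaCl, 2.7 mM KCl. Compound preincubated 5 min at room temperature, then Ac-Leu-Gly-Lys(Ac)-AMC 10 μM, 30 min at 37 °C. Trypsin/TSA developer 30 min. Fluorescence read at ex 350−360/em 450−460 nm.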

The IC50 is the concentration that inhibits the measured activity by half. By inhibition is commonly meant how much of the control response was suppressed.

Sequence of Histone deacetylase 3 (O15379 whole entry, the tested form may be a part): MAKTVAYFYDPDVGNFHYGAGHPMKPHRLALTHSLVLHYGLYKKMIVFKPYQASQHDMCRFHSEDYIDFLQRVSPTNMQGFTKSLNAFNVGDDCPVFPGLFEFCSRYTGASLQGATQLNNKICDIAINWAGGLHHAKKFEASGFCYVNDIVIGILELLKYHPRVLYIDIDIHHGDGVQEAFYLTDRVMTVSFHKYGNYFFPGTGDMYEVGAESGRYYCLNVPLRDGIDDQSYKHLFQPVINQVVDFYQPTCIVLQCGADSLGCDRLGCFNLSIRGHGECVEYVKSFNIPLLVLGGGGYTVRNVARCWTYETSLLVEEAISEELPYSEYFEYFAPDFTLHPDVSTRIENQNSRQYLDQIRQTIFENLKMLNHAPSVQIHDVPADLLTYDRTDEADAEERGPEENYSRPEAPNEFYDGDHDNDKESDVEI
Sequence of Tubulin (Sus scrofa) (P02550 whole entry, looked up): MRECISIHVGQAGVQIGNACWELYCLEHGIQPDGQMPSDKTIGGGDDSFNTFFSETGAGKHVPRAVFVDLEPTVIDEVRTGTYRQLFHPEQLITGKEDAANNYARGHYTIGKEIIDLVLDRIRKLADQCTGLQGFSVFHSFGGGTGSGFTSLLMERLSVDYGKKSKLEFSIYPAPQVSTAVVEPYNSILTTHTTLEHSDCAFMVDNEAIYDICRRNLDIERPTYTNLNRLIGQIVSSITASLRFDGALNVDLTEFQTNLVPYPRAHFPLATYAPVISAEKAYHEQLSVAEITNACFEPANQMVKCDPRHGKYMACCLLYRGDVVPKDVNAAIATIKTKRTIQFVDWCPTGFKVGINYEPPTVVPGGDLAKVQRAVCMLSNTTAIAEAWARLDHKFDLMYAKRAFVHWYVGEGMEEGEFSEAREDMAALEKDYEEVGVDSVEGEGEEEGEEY
Sequence of Tubulin (Sus scrofa) (P02554 whole entry, looked up): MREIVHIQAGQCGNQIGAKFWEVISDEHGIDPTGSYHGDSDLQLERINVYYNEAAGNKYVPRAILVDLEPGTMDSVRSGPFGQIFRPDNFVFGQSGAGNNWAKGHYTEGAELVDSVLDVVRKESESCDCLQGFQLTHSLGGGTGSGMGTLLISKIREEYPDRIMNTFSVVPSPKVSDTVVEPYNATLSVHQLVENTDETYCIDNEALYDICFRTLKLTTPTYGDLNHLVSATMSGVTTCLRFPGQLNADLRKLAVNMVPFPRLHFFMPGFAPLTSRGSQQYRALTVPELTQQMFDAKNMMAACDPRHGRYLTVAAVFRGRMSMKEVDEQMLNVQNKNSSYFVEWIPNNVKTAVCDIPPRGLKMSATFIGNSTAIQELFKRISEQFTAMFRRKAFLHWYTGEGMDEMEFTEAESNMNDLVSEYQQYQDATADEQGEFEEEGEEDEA

Take `COc1cc(C(=O)c2csc(-c3ccc(NC(=O)CC(=O)Nc4ccccc4N)cc3)n2)cc(OC)c1OC`: the IC50 in the assay on Jurkat is 0.06 µM; in the assay on B16-F10 it was > 10 µM; in [1] it was 21.1 µM; with A549 it was > 10 µM; at Histone deacetylase 8, 12 µM; on Histone deacetylase 3 it was 0.36 µM. Besides, the IC50 amounted to 4.07 µM at Histone deacetylase 1 and 1.01 µM with HCT-116. The same compound returned an inhibition against Tubulin (Sus scrofa) of 65%.
As for `COc1cc(C(=O)c2csc(-c3ccc(/C=C/C(=O)Nc4ccccc4N)cc3)n2)cc(OC)c1OC`, the IC50 is 0.01 µM in the assay on Jurkat; 0.81 µM in the assay on B16-F10; 22.5 µM in assay [1]; > 10 µM in the assay on A549; 3.11 µM at Histone deacetylase 8; 0.17 µM at Histone deacetylase 3. Also, the IC50 turned out to be 11 µM on Histone deacetylase 1 and 0.79 µM in the assay on HCT-116. Besides, the inhibition against Tubulin (Sus scrofa) worked out at 30%.
For `COc1cc(C(=O)c2csc(-c3ccc(NCCC(=O)Nc4ccccc4N)cc3)n2)cc(OC)c1OC`, the concentration for half-maximal inhibition (IC50) was 0.03 µM in the assay on Jurkat; 0.67 µM in the assay on B16-F10; 23.8 µM in [1]; > 10 µM in the assay on A549; 8.28 µM at Histone deacetylase 8; 0.38 µM at Histone deacetylase 3. For the same compound, the IC50 at Histone deacetylase 1 turned out to be 10.7 µM; in the assay with HCT-116 it was 0.6 µM. This compound gave an inhibition against Tubulin (Sus scrofa) of 19%.
As to `COc1cc(C(=O)c2csc(-c3ccc(NC(=O)/C=C/C(=O)NO)cc3)n2)cc(OC)c1OC`, the IC50 with Jurkat is 0.5 µM; in the assay with B16-F10, 1.48 µM; in [1] it was 1.05 µM; with A549, > 10 µM; at Histone deacetylase 8, 3.9 µM; on Histone deacetylase 3, 13 µM. Besides, the values for the IC50 at Histone deacetylase 1 and in the assay on HCT-116 were 17.5 µM and 2.82 µM, respectively. The inhibition in [2] was > 50%.
Turning to `COc1cc(C(=O)c2csc(-c3ccc(NC(=O)CCCCCC(=O)NO)cc3)n2)cc(OC)c1OC`, the IC50 in the assay with Jurkat was 0.15 µM; with B16-F10, > 10 µM; in assay [1], 1.94 µM; in the assay on A549 it was > 10 µM; at Histone deacetylase 8 it was 4.17 µM; on Histone deacetylase 3 it was 12.2 µM. Further, the IC50 turned out to be 19.1 µM on Histone deacetylase 1 and 1.9 µM with HCT-116. Moreover, in [2], the inhibition is > 50%.
For `COc1cc(C(=O)c2csc(-c3ccc(NC(=O)CCCC(=O)NO)cc3)n2)cc(OC)c1OC`, the IC50 was 0.04 µM in the assay with Jurkat; 0.75 µM in the assay with B16-F10; 1.73 µM in assay [1]; > 10 µM with A549; 6.32 µM on Histone deacetylase 8; 13.6 µM on Histone deacetylase 3. In addition, the IC50 turned out to be 10.1 µM at Histone deacetylase 1 and 0.15 µM in the assay with HCT-116. The inhibition in assay [2] is > 50%.
As for `COc1cc(C(=O)c2csc(-c3ccc(C#CCCC(=O)Nc4ccccc4N)cc3)n2)cc(OC)c1OC`, the IC50 in the assay on Jurkat is 0.26 µM; in the assay with B16-F10 it was > 10 µM; in assay [1], 20.2 µM; with A549 it was > 10 µM; on Histone deacetylase 8 it was 6.55 µM; at Histone deacetylase 3, 1.98 µM. Moreover, the IC50 on Histone deacetylase 1 is 9.77 µM; with HCT-116, 2.11 µM.
With `COc1cc(C(=O)c2csc(-c3ccc(NC(=O)CCCCCC(=O)Nc4ccccc4N)cc3)n2)cc(OC)c1OC`, the IC50 in the assay on Jurkat was 0.02 µM; in the assay with B16-F10 it was > 10 µM; in assay [1] it was 27.3 µM; in the assay on A549 it was 2.36 µM; on Histone deacetylase 8, 8.5 µM; on Histone deacetylase 3, 0.39 µM. Also, the IC50 worked out at 8.53 µM at Histone deacetylase 1 and 0.67 µM with HCT-116. Besides, the inhibition against Tubulin (Sus scrofa) amounted to 24%.
Turning to `COc1cc(C(=O)c2csc(-c3ccc(NC(=O)CCCCC(=O)Nc4ccccc4N)cc3)n2)cc(OC)c1OC`, the IC50 with Jurkat was 0.02 µM; in the assay on B16-F10, 0.83 µM; in assay [1] it was 36.4 µM; with A549, 1.54 µM; at Histone deacetylase 8, 8.74 µM; on Histone deacetylase 3, 0.18 µM. The IC50 is 8.12 µM on Histone deacetylase 1 and 0.44 µM in the assay with HCT-116. Moreover, the inhibition at Tubulin (Sus scrofa) is 28%.
Turning to `COc1cc(C(=O)c2csc(-c3ccc(NCC(=O)Nc4ccccc4N)cc3)n2)cc(OC)c1OC`, the IC50 with Jurkat was 0.06 µM; in the assay on B16-F10, 2.35 µM; in [1] it was 27.1 µM; in the assay on A549 it was 2.2 µM; on Histone deacetylase 8 it was 9.11 µM; at Histone deacetylase 3, 1.76 µM. Besides, the IC50 came to 9.8 µM at Histone deacetylase 1 and 1.64 µM in the assay on HCT-116.
`COc1cc(C(=O)c2csc(-c3ccc(OCCCCCCC(=O)Nc4ccccc4N)cc3)n2)cc(OC)c1OC`: the IC50 in the assay on Jurkat is 0.7 µM; in the assay with B16-F10, 1.89 µM; in assay [1], 27.1 µM; in the assay with A549, 2.44 µM; at Histone deacetylase 8, 7.49 µM; on Histone deacetylase 3 it was 0.47 µM. Besides, the IC50 on Histone deacetylase 1 is 7.49 µM; with HCT-116, 1.91 µM. Moreover, the inhibition on Tubulin (Sus scrofa) came out at 18%.
Regarding `COc1cc(C(=O)c2csc(-c3ccc(NC(=O)c4ccc(C(=O)Nc5ccccc5N)cc4)cc3)n2)cc(OC)c1OC`, the IC50 with Jurkat was found to be 0.52 µM; in the assay on B16-F10, 4.32 µM; in assay [1], 36.3 µM; in the assay on A549, 6.58 µM; at Histone deacetylase 8 it was 2.08 µM; at Histone deacetylase 3, 3.46 µM. For the same compound, the results for the IC50 on Histone deacetylase 1 and in the assay on HCT-116 were 10.5 µM and 1.42 µM, respectively.
